Assay outcomes deposited in PubChem BioAssay by The Scripps Research Institute Molecular Screening Center.
NPY Y2 blocker = antagonists of human neuropeptide Y receptor Y2; P49146; NPY-Y2 expressing cells, antagonist mode; inhibition, % at 2.7 µM; actives 0.99% (n = 140,000); AID 793
NPY Y1 blocker = NPY-Y1 (human) receptor antagonism; P25929; HEK293-CNG Y1 cells, membrane potential fluorescence; NPY at EC95, then isoproterenol; inhibition, % at 3.6 µM; actives 1% (n = 200,000); AID 1040;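 active means inhibition above the campaign mean inhibition of all tested compounds plus 3 SD, cut at about 20% in these data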
Target sequence (P25929 whole entry, looked up): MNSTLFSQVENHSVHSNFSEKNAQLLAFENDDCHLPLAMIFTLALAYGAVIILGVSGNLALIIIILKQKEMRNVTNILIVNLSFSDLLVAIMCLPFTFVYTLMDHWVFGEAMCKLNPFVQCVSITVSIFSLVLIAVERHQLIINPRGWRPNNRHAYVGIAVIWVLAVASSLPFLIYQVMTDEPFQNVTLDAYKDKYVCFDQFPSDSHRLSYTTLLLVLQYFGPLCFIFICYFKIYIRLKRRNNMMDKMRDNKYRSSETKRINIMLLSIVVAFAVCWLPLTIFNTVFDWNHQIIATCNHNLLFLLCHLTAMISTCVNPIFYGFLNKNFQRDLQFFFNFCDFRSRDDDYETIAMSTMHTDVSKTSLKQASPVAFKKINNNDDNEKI
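Benchmarks – high control isoproterenol alone, low control NPY with isoproterenol · Material – HEK293 Y1/CNG channel cell line · Times – dye 3 h, compound 60 min room temperature, stimulation 45 min · Probe or stimulus – NPY (25 nM), isoproterenol (1 µM), Ro 20-1724 (25 µM) · Evaluation – % inhibition of NPY effect · Signal – fluorescence, membrane potential probe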
NPY1 pot ag = potentiators or agonists of human neuropeptide Y receptor Y1 | P25929 | NPY-Y1 expressing cells, potentiator/agonist activation | activation, % at 3.6 µM | actives 0.37% (n = 220,000) | AID 1304; in the data active means activation above about 33%, passing the limit was not always enough;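 further: cells stimulated with NPY at EC10 then isoproterenol at EC100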
NPY2 pot ag = human NPY-Y2 potentiation or agonism, primary screen. cells expressing NPY-Y2, potentiator/agonist read-out. activation, % at 3.6 µM. actives 0.45% (n = 220,000). AID 1359; in the data active means activation above about 27%;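 further: cells stimulated with NPY near EC25 plus isoproterenol at EC100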
NPY-Y1 ant conf = human NPY-Y1 antagonism, confirmation | HEK293-CNG NPY-Y1, membrane potential fluorescence, cAMP; NPY challenge against isoproterenol-raised cAMP | actives 21% (n = 1,200) | inhibition, % at 3.6 µM | shares compounds with NPY Y1 blocker | AID 1254; in the data active means inhibition above about 20%
NPY2 antag ctr = counter-screen for NPY-Y1 antagonists: human NPY-Y2 antagonism | HEK293 NPY-Y2 CNG membrane potential fluorescence; cells given NPY, then isoproterenol | actives 28% (n = 1,200) | shares compounds with NPY Y1 blocker | inhibition, % at 3.6 µM
A number is an active result. Rows were chosen to be rich in hits. Some 1.9% of all compounds tested hit in one or more screens of this group. Unless noted, no stated cut-off is given here; in the data, active means inhibition above about 17%; inactive means the rest.

Results for COc1ccc(C(=O)C2CCCN(Cc3cccn3-c3nccs3)C2)cc1OC (centres undefined) ?
NPY1 pot ag: inactive; NPY2 pot ag: inactive

Results for S=C(Nc1ccc(Cl)cc1)NN1CCOCC1 ?
NPY Y2 blocker: inactive; NPY Y1 blocker: inactive; NPY1 pot ag: inactive; NPY2 pot ag: inactive

Results for CCc1cccc(CC)c1NC(=O)Cn1c(-c2ccc(F)cc2)noc1=O ?
NPY Y1 blocker: 30; NPY1 pot ag: inactive; NPY2 pot ag: inactive; NPY-Y1 ant conf: inactive; NPY2 antag ctr: inactive

Results for CCc1ccc(NC(=O)CSc2nc3ccccc3c(=O)n2CCCN2CCC(C)CC2)cc1 ?
NPY Y1 blocker: 37.6; NPY1 pot ag: inactive; NPY2 pot ag: inactive; NPY-Y1 ant conf: 47.4; NPY2 antag ctr: 50.6

What do the screens show for `O=C(NNC(=O)C1CC2CCC1C2)c1sc2ccccc2c1Cl` (centres undefined)?
NPY Y2 blocker: inactive; NPY Y1 blocker: inactive; NPY1 pot ag: inactive; NPY2 pot ag: inactive

How did N#Cc1nc(COc2ccc(Br)cc2)oc1NCCCn1ccnc1 do in these assays?
NPY Y2 blocker: inactive; NPY Y1 blocker: 26; NPY1 pot ag: inactive; NPY2 pot ag: inactive; NPY-Y1 ant conf: inactive; NPY2 antag ctr: inactive

Results for CSc1sc(C(=O)NNC(C)=O)c2c1C=CCC2 ?
NPY1 pot ag: inactive; NPY2 pot ag: inactive

How did COc1cc(NCCC(=O)c2cccs2)c(OC)cc1Cl do in these assays?
NPY Y1 blocker: inactive; NPY1 pot ag: inactive; NPY2 pot ag: inactive

How did NC(=O)Cn1cnc2nc3n(c2c1=O)CCC3 do in these assays?
NPY Y1 blocker: inactive; NPY1 pot ag: inactive; NPY2 pot ag: inactive

How did c1ccc(CNc2nc(N3CCN(Cc4ccccc4)CC3)nc3ccccc23)cc1 do in these assays?
NPY1 pot ag: inactive; NPY2 pot ag: inactive

What do the screens show for `Cc1cccc(C)c1NCc1n[nH]c(=S)n1-c1ccccc1`?
NPY Y1 blocker: inactive; NPY1 pot ag: inactive; NPY2 pot ag: inactive

What do the screens show for `O=C(Nc1ccc(Cl)cc1)C1C2CCC3C(CCC21)C3(Cl)Cl` (centres undefined)?
NPY Y2 blocker: inactive; NPY Y1 blocker: inactive; NPY1 pot ag: inactive; NPY2 pot ag: inactive

How did CCOC(=O)C1=C(c2ccccc2)NC(SCC(=O)Nc2cccc(C)c2)=C(C#N)C1c1ccco1 (centres undefined) do in these assays?
NPY Y2 blocker: inactive; NPY Y1 blocker: inactive; NPY1 pot ag: inactive; NPY2 pot ag: inactive

Results for CCCCOc1ccc(C(=O)NC)cc1 ?
NPY Y2 blocker: inactive; NPY Y1 blocker: inactive; NPY1 pot ag: inactive; NPY2 pot ag: inactive

How did CC(=O)C1C(c2ccc(Cl)cc2)c2c(noc2C)CC1(C)O (centres undefined) do in these assays?
NPY1 pot ag: inactive; NPY2 pot ag: inactive

How did COc1ccc(CN2C(=O)c3ccccc3C2C(=O)NCCc2ccccc2)c(OC)c1 (centres undefined) do in these assays?
NPY Y1 blocker: inactive; NPY1 pot ag: inactive; NPY2 pot ag: inactive

How did COc1ccc(N2C(=O)C3C(c4ccc(C(=O)O)cc4)NC(Cc4ccccc4)(C(=O)O)C3C2=O)c([N+](=O)[O-])c1 (centres undefined) do in these assays?
NPY Y1 blocker: inactive; NPY1 pot ag: inactive; NPY2 pot ag: inactive

How did COC(=O)Cn1c2ccc(Cl)cc2c2nc(C)sc21 do in these assays?
NPY1 pot ag: inactive; NPY2 pot ag: inactive

How did Cc1ccccc1CSCCNC(=O)CSCc1ccc([N+](=O)[O-])cc1 do in these assays?
NPY Y2 blocker: inactive; NPY Y1 blocker: 20.3; NPY1 pot ag: inactive; NPY2 pot ag: inactive; NPY-Y1 ant conf: inactive; NPY2 antag ctr: inactive

How did Cc1ccc(C)c(NC(=S)N(CCc2nc3cc(C)c(C)cc3[nH]2)Cc2cccnc2)c1 do in these assays?
NPY Y2 blocker: inactive; NPY Y1 blocker: inactive; NPY1 pot ag: inactive; NPY2 pot ag: inactive

Results for C/C(=N\Nc1nc2ccccc2[nH]1)c1cc2ccccc2o1 ?
NPY Y2 blocker: inactive; NPY Y1 blocker: 33; NPY1 pot ag: inactive; NPY2 pot ag: inactive; NPY-Y1 ant conf: inactive; NPY2 antag ctr: 17

How did CC(Nc1nc(N2CCNCC2)nc2ccccc12)c1ccccc1 (centres undefined) do in these assays?
NPY Y1 blocker: 25.0; NPY1 pot ag: inactive; NPY2 pot ag: inactive; NPY-Y1 ant conf: 27.7; NPY2 antag ctr: 35.5

How did CCC(C)(C(=O)NC1CCCC1)N(Cc1ccco1)C(=O)c1ccc2c(c1)OCO2 (centres undefined) do in these assays?
NPY Y2 blocker: inactive; NPY Y1 blocker: 37; NPY1 pot ag: inactive; NPY2 pot ag: inactive; NPY-Y1 ant conf: inactive; NPY2 antag ctr: inactive

Results for Cc1ccc(Nc2nc(N)nc(-c3oc4ccccc4c3C)n2)cc1 ?
NPY Y1 blocker: 24; NPY1 pot ag: inactive; NPY2 pot ag: inactive; NPY-Y1 ant conf: inactive; NPY2 antag ctr: 30

What do the screens show for `CCOc1ccc(N(CC(=O)Nc2cc(C)ccc2C)S(=O)(=O)c2c(C)[nH]c(=O)[nH]c2=O)cc1`?
NPY1 pot ag: inactive; NPY2 pot ag: inactive

Results for CCCCOC(=O)c1ccc(NC(=O)c2ccccc2OC)cc1 ?
NPY Y2 blocker: inactive; NPY Y1 blocker: inactive; NPY1 pot ag: inactive; NPY2 pot ag: inactive

Results for CC1(C)CC(=O)C=C(NNC(=O)OC(C)(C)C)C1 ?
NPY Y1 blocker: 22; NPY1 pot ag: inactive; NPY2 pot ag: inactive; NPY-Y1 ant conf: inactive; NPY2 antag ctr: inactive

How did CC(C)(SC(=S)N1CCCCCC1)C(=O)O do in these assays?
NPY Y1 blocker: inactive; NPY1 pot ag: inactive; NPY2 pot ag: inactive

How did COC(=O)c1ccc(C2C(Oc3ccc(OC)cc3)C(=O)N2CCc2ccc(F)cc2)cc1 (centres undefined) do in these assays?
NPY Y2 blocker: inactive; NPY Y1 blocker: 21; NPY1 pot ag: inactive; NPY2 pot ag: inactive; NPY-Y1 ant conf: inactive; NPY2 antag ctr: inactive

Results for COC(=O)c1ccc(NC(=O)Cn2nc(C)cc2C)cc1 ?
NPY Y1 blocker: inactive; NPY1 pot ag: inactive; NPY2 pot ag: inactive

What do the screens show for `O=C(NCc1ccc2c(c1)OCO2)C1CCN(c2nccc(C(F)(F)F)n2)CC1`?
NPY1 pot ag: inactive; NPY2 pot ag: inactive

How did Cc1nc2cc(N3CCCCC3)c(NC(=O)c3cccnc3)cc2c(=O)n1Cc1ccccc1 do in these assays?
NPY Y2 blocker: inactive; NPY Y1 blocker: 23.0; NPY1 pot ag: inactive; NPY2 pot ag: inactive; NPY-Y1 ant conf: inactive; NPY2 antag ctr: inactive

Results for COC(=O)c1ccc(OCC2c3cc(OC)c(OC)cc3CCN2C(=O)c2ccco2)cc1 (centres undefined) ?
NPY Y2 blocker: inactive; NPY Y1 blocker: 22.2; NPY1 pot ag: inactive; NPY2 pot ag: inactive; NPY-Y1 ant conf: inactive; NPY2 antag ctr: 18.3

Results for O=C(Cn1c(=O)oc2ccccc21)Nc1n[nH]c(=S)s1 ?
NPY1 pot ag: inactive; NPY2 pot ag: inactive

How did CCCC(OC(=O)CN1C(=O)COc2ccccc21)C(=O)NC1CCCC1 (centres undefined) do in these assays?
NPY Y2 blocker: inactive; NPY Y1 blocker: 24; NPY1 pot ag: inactive; NPY2 pot ag: inactive; NPY-Y1 ant conf: inactive; NPY2 antag ctr: inactive

What do the screens show for `CSc1nc(Oc2ccc(F)cc2)c2ccccc2n1`?
NPY Y2 blocker: inactive; NPY Y1 blocker: 23; NPY1 pot ag: inactive; NPY2 pot ag: inactive; NPY-Y1 ant conf: inactive; NPY2 antag ctr: inactive
